ChEMBL document CHEMBL3232747, “Potential anti-angiogenesis effects of p-terphenyl compounds from Polyozellus multiplex” (J Nat Prod, 2014)
Active and inactive are the calls of the source. No cut-off for these calls is given here.

Assays:
HUVEC [1] = assay: Growth inhibition of HUVEC by WST-8 assay; format: functional, cell-based; settings: Homo sapiens
How it was run: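 HUVECs (passages 2–8), 3 × 10^3 cells/well on collagen, adhered 12 h in EGM-2, then 12 h in EGM-2 lacking VEGF and bFGF. VEGF (1 nM) plus compound added for 72 h at 37 °C, 5% CO2. WST-8 added 2 h, absorbance at 450 nm; Ki8751 as positive control.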

[2] = target: Vascular endothelial growth factor receptor 2 (Homo sapiens, UniProt P35968); assay: Inhibition of recombinant human VEGFR2
How it was run: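 Recombinant VEGFR2 tyrosine kinase activity measured by ELISA using a universal tyrosine kinase assay kit; Ki8751 as positive control.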

HUVEC [3] = assay: Antiangiogenic activity in HUVEC assessed as inhibition of tubule network formation after 16 hrs by fluorescence microscopic technique; format: functional, cell-based; settings: Homo sapiens
How it was run: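 HUVECs (passages 2–8) plated at 1.6 × 10^4 cells on polymerized Matrigel with test compound at 2.5, 5, 7.5 or 10 μM; suramin 10 μM as positive control. Incubated 16 h, 37 °C, 5% CO2. Calcein-AM stained, imaged by fluorescence microscopy at 4×, total tubule length quantified.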

HUVEC [4] = assay: Antiinvasive activity in HUVEC by matrigel assay at 2.5 uM after 22 hrs by fluorescence microscopic technique; format: functional, cell-based; settings: Homo sapiens
How it was run: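 HUVECs starved 5 h in serum-free EBM-2 with 0.2% BSA, then 1 × 10^5 cells with compound (2.5 or 5 μM) loaded into inserts coated with 0.2 mg/mL Matrigel. Lower chamber: EBM-2, 0.2% BSA, 20 ng/mL VEGF, 1% FBS plus compound. After 22 h at 37 °C, invaded cells calcein-AM labeled, read at 494/517 nm; mean ± SD, n = 3.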

Vascular endothelial growth factor receptor 2, sequence (P35968 whole entry): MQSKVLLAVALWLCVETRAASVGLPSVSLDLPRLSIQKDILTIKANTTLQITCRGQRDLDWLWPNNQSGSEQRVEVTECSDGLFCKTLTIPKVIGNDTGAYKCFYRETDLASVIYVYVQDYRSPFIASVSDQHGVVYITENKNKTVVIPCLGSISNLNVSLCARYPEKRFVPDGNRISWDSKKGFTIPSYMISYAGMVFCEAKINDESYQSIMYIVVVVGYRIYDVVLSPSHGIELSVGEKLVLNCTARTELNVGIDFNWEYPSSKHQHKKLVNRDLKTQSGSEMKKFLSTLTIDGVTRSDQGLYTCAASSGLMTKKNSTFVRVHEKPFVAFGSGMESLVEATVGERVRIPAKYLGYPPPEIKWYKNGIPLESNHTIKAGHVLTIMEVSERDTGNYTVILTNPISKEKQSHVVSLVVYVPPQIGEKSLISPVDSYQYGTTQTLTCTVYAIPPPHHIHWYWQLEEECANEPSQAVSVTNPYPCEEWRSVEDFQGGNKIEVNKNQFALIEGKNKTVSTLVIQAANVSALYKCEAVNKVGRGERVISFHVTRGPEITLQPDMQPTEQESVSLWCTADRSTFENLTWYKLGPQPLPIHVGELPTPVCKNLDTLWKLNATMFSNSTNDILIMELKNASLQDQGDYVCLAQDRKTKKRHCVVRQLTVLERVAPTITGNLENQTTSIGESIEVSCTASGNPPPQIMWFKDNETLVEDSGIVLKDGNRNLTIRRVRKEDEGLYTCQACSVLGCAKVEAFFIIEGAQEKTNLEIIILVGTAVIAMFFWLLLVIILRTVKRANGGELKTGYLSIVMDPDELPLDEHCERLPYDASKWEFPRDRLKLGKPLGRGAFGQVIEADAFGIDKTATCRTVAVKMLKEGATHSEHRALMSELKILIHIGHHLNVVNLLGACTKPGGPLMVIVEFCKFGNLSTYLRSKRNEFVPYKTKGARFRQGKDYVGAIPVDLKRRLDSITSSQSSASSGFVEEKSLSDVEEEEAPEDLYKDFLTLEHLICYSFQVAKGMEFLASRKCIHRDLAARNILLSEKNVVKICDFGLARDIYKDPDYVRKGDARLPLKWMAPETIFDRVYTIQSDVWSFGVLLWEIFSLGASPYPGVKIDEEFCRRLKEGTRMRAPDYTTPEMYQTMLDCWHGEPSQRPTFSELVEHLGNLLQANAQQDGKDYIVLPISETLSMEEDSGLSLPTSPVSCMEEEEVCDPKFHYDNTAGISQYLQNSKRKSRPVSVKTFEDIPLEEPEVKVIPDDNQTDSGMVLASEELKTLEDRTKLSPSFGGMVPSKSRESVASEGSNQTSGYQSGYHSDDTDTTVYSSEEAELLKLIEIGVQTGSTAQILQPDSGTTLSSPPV

Compound	IC50 [2]	IC50 (HUVEC [1])	inhibition (HUVEC [3])	inhibition (HUVEC [4])
COc1cc2nccc(Oc3ccc(NC(=O)Nc4ccc(F)cc4F)c(F)c3)c2cc1OC	2.4 µM	1.4 µM		
CC(=O)Oc1c2oc3cc(O)c(O)cc3c2c(OC(C)=O)c2oc3cc(O)c(O)cc3c12 [POLYOZELLIN]	66 µM	10.2 µM	inactive	

Continued, in another order:

IC50 [2]	Compound	IC50 (HUVEC [1])	inhibition (HUVEC [3])	inhibition (HUVEC [4])
52 µM	CC(=O)CC1(O)C(=O)c2c(oc3cc(O)c(O)cc23)-c2oc3cc(O)c(O)cc3c21 (racemic)	21.4 µM	inactive	
32 µM	O=C1C(=O)c2c(oc3cc(O)c(O)cc23)-c2oc3cc(O)c(O)cc3c21	7.6 µM	Dose-dependent effect	Active
70 µM	O=C1c2oc3cc(O)c(O)cc3c2C(=O)c2oc3cc(O)c(O)cc3c21	3.4 µM	Dose-dependent effect	Active
